From article PMC3035813 (The Journal of neuroscience : the official journal of the …, 2009)
No end group written: not given here.

Key:
[1] = system: GnRH neurons; test: GnRH neuron firing, targeted extracellular recordings in brain slices; type: cell-based, mouse; settings: 1 nM, 5 min, n=7
[2] = system: adult male rats; test: LH and testosterone in intact adult male rats after icv injection; type: in vivo, rat; settings: 100 pmol kisspeptin-10 icv alone
How it was run: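 Intact adult male rats (280–310 g; 14 h light, 22°C) with lateral-ventricle cannulae (4 mm deep; 1 mm posterior, 1.2 mm lateral to bregma), tested 24–48 h after implantation. 5 μl icv injections at 60 min intervals; 100 pmol kisspeptin-10 given with the last. Controls received saline vehicle. Jugular blood was taken 60 min later (180 min). Serum testosterone was measured by commercial kit (sensitivity 0.1 ng/tube; intraassay CV 4.5%).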

Substance: kisspeptin-10 (YNWNSFGLRF; ends and bridges not checked; UniProt Q15726 112-121, looked up)
- effect on GnRH neuron firing activity [1]: markedly increased GnRH neuron firing activity
- testosterone levels at 60-min [2]: 2.17 ± 0.2
